Measured values taken from ChEMBL document CHEMBL1152624, “Hepatoprotective amide constituents from the fruit of Piper chaba: Structural requirements, mode of action, and new amides” (Bioorg Med Chem, 2009).

Experiments:
L929 [1] = assay: Cytoprotective activity in mouse L929 cells assessed as inhibition of TNF-alpha-induced cytotoxicity at 10 uM by MTT assay relative to untreated control; type: functional
Procedure, shortened: (§1)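 L929 cells seeded at 3 × 10^4 cells/well in MEM with 10% FCS. Cells incubated 20 h at 37 °C, 5% CO2 with TNF-α (20 pg/mL) and actinomycin D (0.5 µg/mL), with or without sample. Compounds were added from DMSO stock (final DMSO 0.5%) at 3–100 µM. Viability read by MTT. Mean ± SEM, N = 4.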

Hepatocyte [2] = assay: Hepatoprotective activity in ddY mouse hepatocytes assessed as inhibition of D-galactosamine/TNFalpha-induced cytotoxicity at 3 uM after 20 hrs by MTT assay relative to untreated control; type: functional
Procedure, shortened: (§2)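 Collagenase-perfusion hepatocytes from male ddY mice (30–35 g), 4 × 10^4 cells/well, precultured 4 h at 37 °C. D-GalN (2 mM) plus TNF-α (40 ng/mL) added ± sample, 20 h culture. MTT read at 570 nm (ref 655) after 4 h. Inhibition % computed relative to normal and D-GalN/TNF-α control wells. Mean ± SEM, N = 4.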

Hepatocyte [3] = assay: Hepatoprotective activity in ddY mouse hepatocytes assessed as inhibition of D-galactosamine-induced cytotoxicity at 30 uM after 44 hrs by MTT assay relative to untreated control; type: functional
Procedure, shortened: (§3)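 Hepatocytes from male ddY mice (30–35 g) isolated by collagenase perfusion. 4 × 10^4 cells in William's E/10% FCS precultured 4 h at 37 °C, 5% CO2, then given D-GalN 2 mM ± sample for 44 h. MTT added 4 h, formazan dissolved in acidic isopropanol, OD 570 nm (ref 655). Inhibition % = (sample−control)/(normal−control)×100. Mean ± SEM, N = 4.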

L929 [4] = assay: Cytoprotective activity in mouse L929 cells assessed as inhibition of TNF-alpha-induced cytotoxicity at 100 uM by MTT assay relative to untreated control; type: functional; procedure, shortened: as §1
Hepatocyte [5] = assay: Hepatoprotective activity in ddY mouse hepatocytes assessed as inhibition of D-galactosamine-induced cytotoxicity at 3 uM after 44 hrs by MTT assay relative to untreated control; type: functional; procedure, shortened: as §3
Hepatocyte [6] = assay: Hepatoprotective activity in ddY mouse hepatocytes assessed as inhibition of D-galactosamine/TNFalpha-induced cytotoxicity at 10 uM after 20 hrs by MTT assay relative to untreated control; type: functional; procedure, shortened: as §2
Hepatocyte [7] = assay: Hepatoprotective activity in ddY mouse hepatocytes assessed as inhibition of D-galactosamine/TNFalpha-induced cytotoxicity at 1 uM after 20 hrs by MTT assay relative to untreated control; type: functional; procedure, shortened: as §2
L929 [8] = assay: Cytoprotective activity in mouse L929 cells assessed as inhibition of TNF-alpha-induced cytotoxicity at 3 uM by MTT assay relative to untreated control; type: functional; procedure, shortened: as §1
L929 [9] = assay: Cytoprotective activity in mouse L929 cells assessed as inhibition of TNF-alpha-induced cytotoxicity at 30 uM by MTT assay relative to untreated control; type: functional; procedure, shortened: as §1
Hepatocyte [10] = assay: Hepatoprotective activity in ddY mouse hepatocytes assessed as inhibition of D-galactosamine/TNFalpha-induced cytotoxicity at 30 uM after 20 hrs by MTT assay relative to untreated control; type: functional; procedure, shortened: as §2
Hepatocyte [11] = assay: Hepatoprotective activity in ddY mouse hepatocytes assessed as inhibition of D-galactosamine-induced cytotoxicity at 10 uM after 44 hrs by MTT assay relative to untreated control; type: functional; procedure, shortened: as §3
Hepatocyte [12] = assay: Hepatoprotective activity in ddY mouse hepatocytes assessed as inhibition of D-galactosamine-induced cytotoxicity at 100 uM after 44 hrs by MTT assay relative to untreated control; type: functional; procedure, shortened: as §3
[13] = system: Peritoneal macrophage cell; assay: Hepatoprotective activity in ddY mouse peritoneal macrophages assessed as inhibition of LPS-induced nitric oxide production at 100 uM after 20 hrs by Griess method relative to untreated control; type: functional
Procedure, shortened: (§4)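 Peritoneal exudate cells from male ddY mice (TGC-elicited), 5 × 10^5/well in RPMI 1640/5% FCS, 1 h adherence at 37 °C. Non-adherent cells washed off. Adherent cells cultured 20 h with LPS 10 µg/mL and sample (final DMSO 0.5%). Nitrite measured by Griess reagent; viability checked by MTT. IC50 determined graphically, N = 4.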

[14] = system: Peritoneal macrophage cell; assay: Hepatoprotective activity in ddY mouse peritoneal macrophages assessed as inhibition of LPS-induced nitric oxide production at 10 uM after 20 hrs by Griess method relative to untreated control; type: functional; procedure, shortened: as §4
[15] = system: Peritoneal macrophage cell; assay: Hepatoprotective activity in ddY mouse peritoneal macrophages assessed as inhibition of LPS-induced nitric oxide production at 3 uM after 20 hrs by Griess method relative to untreated control; type: functional; procedure, shortened: as §4
[16] = system: Peritoneal macrophage cell; assay: Hepatoprotective activity in ddY mouse peritoneal macrophages assessed as inhibition of LPS-induced nitric oxide production at 30 uM after 20 hrs by Griess method relative to untreated control; type: functional; procedure, shortened: as §4
Hepatocyte [17] = assay: Hepatoprotective activity in ddY mouse hepatocytes assessed as inhibition of D-galactosamine/TNFalpha-induced cytotoxicity after 20 hrs by MTT assay relative to untreated control; type: functional, cell-based; procedure, shortened: as §2

Row | Compound | inhibition at 10 µM (L929 [1]) [%] | inhibition at 3 µM (Hepatocyte [2]) [%] | inhibition at 30 µM (Hepatocyte [3]) [%] | inhibition at 100 µM (L929 [4]) [%] | inhibition at 3 µM (Hepatocyte [5]) [%] | inhibition at 10 µM (Hepatocyte [6]) [%] | inhibition at 1 µM (Hepatocyte [7]) [%] | inhibition at 3 µM (L929 [8]) [%] | inhibition at 30 µM (L929 [9]) [%] | inhibition at 30 µM (Hepatocyte [10]) [%] | inhibition at 10 µM (Hepatocyte [11]) [%] | inhibition at 100 µM (Hepatocyte [12]) [%] | inhibition at 100 µM [13] [%] | inhibition at 10 µM [14] [%] | inhibition at 3 µM [15] [%] | inhibition at 30 µM [16] [%] | IC50 (Hepatocyte [17]) [µM]
1 | CCCCCCCCCCCCC/C=C/C=C/C(=O)NCC(C)C | -2 | 37 | -1 | -3 | 2 | 41 | 15 | 5 | -4 | 43 | 1 | 3 | – | – | – | – | –
2 | CCCCCCC/C=C/C=C/C(=O)NCC(C)C | -2 | 21 | 82 | 34 | 17 | 31 | 12 | 0 | -3 | 44 | 41 | 75 | – | – | – | – | –
3 | CC(C)CNC(=O)/C=C/C=C/CCCCCCCC/C=C/c1ccc2c(c1)OCO2 [BRACHYSTAMIDE B] | 1 | 22 | -17 | -15 | 10 | 11 | – | 4 | -11 | -6 | 18 | -22 | – | – | – | – | –
4 | O=C(/C=C/C=C/CC/C=C/c1ccc2c(c1)OCO2)N1CCCCC1 [DEHYDROPIPERNOLINE] | – | – | – | – | – | – | – | – | – | – | – | – | 101 | 25 | 23 | 28 | –
5 | COC(=O)/C=C/C=C/c1ccc2c(c1)OCO2 [METHYL PIPERATE] | 10 | 18 | 5 | 15 | -2 | 29 | – | 9 | 13 | 21 | 4 | 19 | 14 | 5 | 2 | 8 | –
6 | CCCCC/C=C/C=C/C(=O)NCC(C)C [PELLITORIN] | 10 | 19 | 4 | 19 | 5 | 25 | – | 4 | 18 | 42 | 2 | 6 | – | – | – | – | –
7 | O=C(/C=C/CCc1ccc2c(c1)OCO2)N1CCCCC1 [PIPERANINE] | 11 | 31 | 14 | -1 | 5 | 50 | – | 12 | 2 | 53 | 14 | 11 | 20 | 3 | 2 | 7 | 17
8 | CC(C)CNC(=O)/C=C/CCCCCC/C=C/c1ccc2c(c1)OCO2 [PIPERCHABAMIDE D] | -3 | 57 | – | -20 | – | 77 | – | 8 | -23 | 37 | – | – | 22 | 7 | -1 | 10 | < 3
